Results reported in paper PMC11864002 (Journal of Enzyme Inhibition and Medicinal Chemistry, 2025).
Substitutions are numbered along the chain they refer to. Where “and” joins values, the source holds several entries; their conditions need not be identical. Identical values can stand only once.

Assays:
[1] = tested on: COS-7 cells; settings: transiently expressed in COS-7 cells, substrate MU-α-D-Glc; cited from earlier work
[2] = biological target: T1, MalA WT (Saccharolobus solfataricus, UniProt D0KQM8); experiment: Differential scanning fluorimetry with inhibitors/NAC, MalA WT; type: binding, Saccharolobus solfataricus 98/2
T1 sequence (D0KQM8 1-700): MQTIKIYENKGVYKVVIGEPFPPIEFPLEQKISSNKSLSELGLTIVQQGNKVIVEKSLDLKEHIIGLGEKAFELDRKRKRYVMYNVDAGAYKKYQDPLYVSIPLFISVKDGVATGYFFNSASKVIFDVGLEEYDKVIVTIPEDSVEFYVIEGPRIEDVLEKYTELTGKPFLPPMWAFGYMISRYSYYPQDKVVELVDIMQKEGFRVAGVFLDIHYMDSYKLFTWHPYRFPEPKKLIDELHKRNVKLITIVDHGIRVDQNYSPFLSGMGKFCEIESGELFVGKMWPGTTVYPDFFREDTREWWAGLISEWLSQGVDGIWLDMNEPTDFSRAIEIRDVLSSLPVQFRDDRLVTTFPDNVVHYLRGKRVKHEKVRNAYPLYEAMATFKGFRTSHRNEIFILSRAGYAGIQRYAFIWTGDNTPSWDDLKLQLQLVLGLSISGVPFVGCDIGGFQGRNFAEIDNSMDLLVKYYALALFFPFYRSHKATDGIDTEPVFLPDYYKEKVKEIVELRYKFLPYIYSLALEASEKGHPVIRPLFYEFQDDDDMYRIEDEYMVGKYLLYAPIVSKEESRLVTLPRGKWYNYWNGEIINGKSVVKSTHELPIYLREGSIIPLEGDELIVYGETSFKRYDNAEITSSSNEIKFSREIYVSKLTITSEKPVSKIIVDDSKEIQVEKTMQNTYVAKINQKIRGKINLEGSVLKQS
Procedure, shortened: (§1)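 His-tagged MalA (WT, R400G or R400H) was expressed in E. coli BL21(DE3) RIL, heat-fractionated at 70 °C and Ni-purified. Each enzyme ([…]) was mixed with SYPRO Orange in 0.2 M sodium citrate pH 5.0, sodium phosphate pH 7.0 or sodium borate pH 8.5, in triplicate. Held 10 min at 25 °C, scanned 25–95 °C ([…]), then held 10 min. Ligands: 1-DNJ or NB-DNJ 0.1/0.8 mM, acarbose 0.4/1.0 mM, NAC 10/30 mM. Tm fitted on normalised fluorescence; SD from […] replicates.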

[3] = biological target: T2, MalA R400H (Saccharolobus solfataricus, UniProt D0KQM8, R400H); experiment: Differential scanning fluorimetry with inhibitors/NAC, MalA R400H; type: binding, Saccharolobus solfataricus 98/2
T2 sequence (D0KQM8 1-700 R400H): T1 sequence (D0KQM8 1-700) with R400H
Procedure, shortened: as §1

[4] = biological target: T3, MalA R400G (Saccharolobus solfataricus, UniProt D0KQM8, R400G); experiment: Differential scanning fluorimetry with inhibitors/NAC, MalA R400G; type: binding, Saccharolobus solfataricus 98/2
T3 sequence (D0KQM8 1-700 R400G): T1 sequence (D0KQM8 1-700) with R400G
Procedure, shortened: as §1

[5] = tested on: α-glucosidase from rice; experiment: Differential scanning fluorimetry with NAC, α-glucosidase from rice; type: binding; settings: GH31 GAA from rice, Figure S7
Procedure, shortened: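 Rice α-glucosidase (type V, 2.5 µg) in 0.2 M sodium borate pH 8.0 with SYPRO Orange, in triplicate, with NAC present. Thermal scan 25–95 °C in 1 °C increments every 0.5 min. Fluorescence normalised to each scan's maximum. Tm calculated per Niesen by curve fitting.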

[6] = tested on: recombinant GAA; settings: 10 mM NAC; cited from earlier work
[7] = biological target: T4, MalA wild-type (Saccharolobus solfataricus, UniProt D0KQM8); experiment: IC50 determination on pNP-α-D-Glc, MalA wild-type; type: biochemical, Saccharolobus solfataricus 98/2
T4 sequence (D0KQM8 1-700): T1 sequence (D0KQM8 1-700)
Procedure, shortened: (§2)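 Standard assay: 10 mM pNP-α-D-Glc in 100 mM sodium citrate pH 5.0, 85 °C, 2 min. Enzyme per reaction: WT 0.9 µg, R400H 26 µg, R400G 45 µg. Stopped on ice with sodium carbonate pH 10.2; A420 read at room temperature. Inhibitor ranges: 1-DNJ up to 5 mM, acarbose up to 9 mM, NB-DNJ up to 1 mM.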

[8] = biological target: T2, MalA R400H; experiment: IC50 determination on pNP-α-D-Glc, MalA R400H; type: biochemical, Saccharolobus solfataricus 98/2
Procedure, shortened: as §2

[9] = biological target: T3, MalA R400G; experiment: IC50 determination on pNP-α-D-Glc, MalA R400G; type: biochemical, Saccharolobus solfataricus 98/2
Procedure, shortened: as §2

[10] = biological target: T4, MalA wild-type; experiment: Inhibition kinetics; type: biochemical, Saccharolobus solfataricus 98/2
[11] = biological target: T2, MalA R400H; experiment: Inhibition kinetics; type: biochemical, Saccharolobus solfataricus 98/2
Procedure, shortened: (§3)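 Inhibition kinetics at 85 °C under the standard pNP-α-D-Glc assay (100 mM sodium citrate pH 5.0; stopped with sodium carbonate, A420). Enzyme per reaction: R400H 26 µg, R400G 45 µg, wild type 0.9 µg. Inhibitor ranges: 1-DNJ 0.02–25.0 µM, acarbose 10.0–500 µM, NB-DNJ 0.5–25.0 µM.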

[12] = biological target: T3, MalA R400G; experiment: Inhibition kinetics; type: biochemical, Saccharolobus solfataricus 98/2
Procedure, shortened: as §3

[13] = tested on: recombinant GAA; settings: cited from earlier work
[14] = Melting temperature of the enzymes by differential scanning fluorimetry; type: physicochemical; settings: for Tm: DSF
Procedure, shortened: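 Recombinant human GAA (2.5 µg) with SYPRO Orange in 150 mM NaCl plus 50 mM sodium phosphate pH 7.4 or 50 mM sodium acetate, in triplicate. Scanned 25–95 °C in 1 °C increments every 1 min. Fluorescence normalised to each scan's maximum. Tm derived per Niesen by curve fitting.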

Molecule	IC50 [7]	IC50 [8]	IC50 [9]	Ki [10]	Ki [11]	Ki [12]	Tm MalA WT ([2]; 0.1 mM inhibitor)	Tm MalA WT ([2]; 0.8 mM inhibitor)	Tm MalA R400H ([3]; 0.1 mM inhibitor)	Tm MalA R400H ([3]; 0.8 mM inhibitor)	Tm MalA R400G ([4]; 0.1 mM inhibitor)	Tm MalA R400G ([4]; 0.8 mM inhibitor)	IC50 [13]	further results
R600H: pathogenic human GAA mutant transiently expressed in COS-7 cells														activity compared to GAA wild-type [1]: less than 2%
CC(=O)N[C@@H](CS)C(=O)O [NAC, N-acetylcysteine]														Tm MalA WT ([2]; 10 mM NAC): 75.8 ± 0.86 °C; Tm MalA WT ([2]; 30 mM NAC): 79.6 ± 0.54 °C; Tm MalA R400H ([3]; 10 mM NAC): 64.9 ± 0.03 °C; Tm MalA R400H ([3]; 30 mM NAC): 67.7 ± 0.13 °C; Tm MalA R400G ([4]; 10 mM NAC): 65.5 ± 0.04 °C; Tm MalA R400G ([4]; 30 mM NAC): 67.3 ± 0.11 °C; stabilising effect [5]: no stabilising effect; increase of Tm [6]: 10.5 ± 0.5 °C and 10.5 °C
CCCCN1C[C@H](O)[C@@H](O)[C@H](O)[C@H]1CO [NB-DNJ, N-butyldeoxynojirimycin]	1.7 ± 0.2 µM	5.7 ± 0.21 µM	55 ± 6.62 µM	0.13 µM	0.7 µM	0.13 µM	86 ± 0.7 °C	85.1 ± 0.6 °C	64.7 ± 0.4 °C	61.7 ± 0.1 °C	65.6 ± 0.2 °C	63.5 ± 0.1 °C	158 µM	Ki fold higher than WT ([11]; R400H vs MalA WT): 5.4 fold
recombinant GAA: recombinant human lysosomal acid α-glucosidase														Tm ([14]; pH 4.0): 53.7 ± 0.2 °C; Tm ([14]; pH 7.4): 47.9 ± 0.7 °C; Tm difference, less than MalA WT at pH 8.5 ([14]; GAA at pH 4.0): 23.3 °C; Tm difference, less than MalA WT at pH 8.5 ([14]; GAA at pH 7.4): 29.1 °C
C[C@H]1O[C@H](O[C@H]2[C@H](O)[C@@H](O)[C@@H](O[C@H]3[C@H](O)[C@@H](O)C(O)O[C@@H]3CO)O[C@@H]2CO)[C@H](O)[C@@H](O)[C@@H]1N[C@H]1C=C(CO)[C@@H](O)[C@H](O)[C@H]1O (some centres unmarked) [Acarbose, acarbose]	20.2 ± 0.9 µM	830 ± 91.5 µM	912 ± 67.5 µM	0.98 µM	72 µM	23 µM								Tm MalA WT ([2]; 0.4 mM inhibitor): 79.1 ± 0.9 °C; ΔTm ([2]; 0.4 mM inhibitor, vs no inhibitor): +2.0 °C; Tm MalA WT ([2]; 1.0 mM inhibitor): 79.8 ± 0.7 °C; Tm MalA R400H ([3]; 0.4 mM inhibitor): 64.2 ± 0.1 °C; Tm MalA R400H ([3]; 1.0 mM inhibitor): 64.2 ± 0.2 °C; Tm MalA R400G ([4]; 0.4 mM inhibitor): 65 ± 0.04 °C; Tm MalA R400G ([4]; 1.0 mM inhibitor): 65 ± 0.1 °C
OC[C@H]1NC[C@H](O)[C@@H](O)[C@@H]1O [1-DNJ, 1-deoxynojirimycin]	0.1 ± 0.01 µM	30 ± 2.3 µM	224 ± 41 µM	0.009 µM	2.2 µM	1.4 µM	84.1 ± 0.5 °C	87.1 ± 0.3 °C	65.5 ± 0.2 °C	64.1 ± 0.1 °C	66.4 ± 0.2 °C	67.5 ± 0.3 °C	20 µM	
